# Experimental data taken from ChEMBL document CHEMBL3352221, “Acyclic tethers mimicking subunits of polysaccharide ligands: selectin antagonists” (ACS Med Chem Lett, 2014).
# pIC50: −log10 of the molar value. Activity calls are given as the source filed them. No cut-off for these calls is given here.
# Experiments:
# Mus musculus = experiment: Inhibition of TNFalpha-induced decrease in leukocyte rolling flux in mouse cremaster at 100 mg/kg, iv; type: functional, organism-based; design: dose 100 mg/kg
# In short: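 Intravital microscopy of mouse cremaster. Mice receive rmTNFα in 150 μL saline. Compound in saline, or saline alone, is given intrajugularly at 100 mg/kg. Leukocyte rolling is read before and 10 min after injection. Means of 5 readings per venule, 10 venules per mouse, 5–6 mice per condition (±SEM).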
# P-selectin [1] = biological target: T1, P-selectin (Homo sapiens, UniProt P16109); experiment: Antagonist activity at P-selectin (unknown origin) assessed as adhesion to [3H]thymidine-labelled human HL60 cells by static assay; type: cell-based, HL-60
# T1 sequence (P16109 whole entry): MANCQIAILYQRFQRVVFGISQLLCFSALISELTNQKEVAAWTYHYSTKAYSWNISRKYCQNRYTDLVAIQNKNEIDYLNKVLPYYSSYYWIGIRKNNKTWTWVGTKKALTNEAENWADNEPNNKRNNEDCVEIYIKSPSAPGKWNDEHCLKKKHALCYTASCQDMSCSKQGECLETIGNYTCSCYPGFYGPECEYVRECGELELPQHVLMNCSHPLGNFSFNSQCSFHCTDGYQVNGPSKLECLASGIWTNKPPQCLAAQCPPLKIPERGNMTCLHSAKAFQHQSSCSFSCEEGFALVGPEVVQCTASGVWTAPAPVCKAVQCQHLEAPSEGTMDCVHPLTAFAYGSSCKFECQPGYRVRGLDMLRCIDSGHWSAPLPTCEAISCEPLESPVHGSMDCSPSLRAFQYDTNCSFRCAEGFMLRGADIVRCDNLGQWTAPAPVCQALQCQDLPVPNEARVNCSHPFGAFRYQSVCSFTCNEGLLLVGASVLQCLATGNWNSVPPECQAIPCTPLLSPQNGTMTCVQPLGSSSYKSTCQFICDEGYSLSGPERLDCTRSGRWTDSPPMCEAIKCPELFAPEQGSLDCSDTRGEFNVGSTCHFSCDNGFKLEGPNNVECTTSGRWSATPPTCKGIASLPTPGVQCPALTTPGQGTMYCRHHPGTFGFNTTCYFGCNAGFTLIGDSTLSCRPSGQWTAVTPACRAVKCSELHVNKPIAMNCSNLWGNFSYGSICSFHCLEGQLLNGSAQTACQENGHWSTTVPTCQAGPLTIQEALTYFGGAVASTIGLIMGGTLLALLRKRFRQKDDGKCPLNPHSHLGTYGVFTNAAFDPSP
# In short: (§1)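 HL-60 cells labelled with [3H]thymidine in the culture medium. Wells precoated with goat anti-human IgG, then E- or P-selectin IgG (per line) captured. Labelled cells incubated on the immobilized selectin with test compound over a dose range. Non-adherent cells washed off, bound radioactivity counted, and IC50 derived from the dose-dependent loss of adherent cells.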
# E-selectin = biological target: T2, E-selectin (Homo sapiens, UniProt P16581); experiment: Antagonist activity at E-selectin (unknown origin) assessed as adhesion to [3H]thymidine-labelled human HL60 cells by static assay; type: cell-based, HL-60; in short: as §1
# T2 sequence (P16581 whole entry): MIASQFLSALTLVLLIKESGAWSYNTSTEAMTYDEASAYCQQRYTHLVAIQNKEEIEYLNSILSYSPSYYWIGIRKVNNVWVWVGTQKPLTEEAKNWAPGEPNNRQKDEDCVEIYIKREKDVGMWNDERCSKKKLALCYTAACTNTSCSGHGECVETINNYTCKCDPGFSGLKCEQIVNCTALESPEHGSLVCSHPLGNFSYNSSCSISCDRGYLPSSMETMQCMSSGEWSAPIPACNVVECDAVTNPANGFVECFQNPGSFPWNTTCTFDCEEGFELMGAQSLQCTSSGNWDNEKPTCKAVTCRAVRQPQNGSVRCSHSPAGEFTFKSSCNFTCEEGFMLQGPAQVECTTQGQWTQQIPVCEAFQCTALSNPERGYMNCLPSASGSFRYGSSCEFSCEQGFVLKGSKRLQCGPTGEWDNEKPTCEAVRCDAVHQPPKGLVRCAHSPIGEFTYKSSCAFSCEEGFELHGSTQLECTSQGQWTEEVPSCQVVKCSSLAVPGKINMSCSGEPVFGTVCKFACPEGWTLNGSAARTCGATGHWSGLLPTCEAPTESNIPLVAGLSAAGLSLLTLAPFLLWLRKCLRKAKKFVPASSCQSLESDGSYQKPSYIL
# P-selectin [2] = biological target: T1, P-selectin; experiment: Antagonist activity at P-selectin (unknown origin) by surface plasmon resonance-based dynamic assay
pIC50 (P-selectin [1]),pIC50 (E-selectin),pIC50 (P-selectin [2]),SMILES,inhibition (Mus musculus)
–,–,–,CC(=O)N[C@H]1[C@H]([C@H](O)[C@H](O)CO)O[C@@](O[C@H]2[C@@H](O)[C@@H](CO)O[C@@H](O[C@@H]([C@H](O[C@@H]3O[C@@H](C)[C@@H](O)[C@@H](O)[C@@H]3O)[C@H](C=O)NC(C)=O)[C@H](O)CO)[C@@H]2O)(C(=O)O)C[C@@H]1O,Active
2.32,2.26,–,COC(=O)[C@H](O[C@@H]1O[C@@H](C)[C@@H](O)[C@@H](O)[C@@H]1O)[C@@H](O[C@@H]1O[C@H](CO)[C@H](O)[C@H](O[C@H](Cc2ccccc2)C(=O)O)[C@H]1O)C(=O)OC,–
3.72,3.66,4.47,CC(C)OC(=O)[C@H](O[C@@H]1O[C@@H](C)[C@@H](O)[C@@H](O)[C@@H]1O)[C@@H](O[C@@H]1O[C@H](CO)[C@H](O)[C@H](O[C@H](Cc2ccccc2)C(=O)O)[C@H]1OC(=O)c1ccccc1)C(=O)OC(C)C,–
3.96,3.85,4.74,COC(=O)[C@H](O[C@@H]1O[C@@H](C)[C@@H](O)[C@@H](O)[C@@H]1O)[C@@H](O[C@@H]1O[C@H](CO)[C@H](OC(=O)c2ccccc2)[C@H](O[C@H](Cc2ccccc2)C(=O)O)[C@H]1OC(=O)c1ccccc1)C(=O)OC,–
–,–,5.10,CC(C)OC(=O)[C@H](O[C@H]1O[C@@H](CO)[C@H](OC(=O)c2ccccc2)[C@@H](O[C@@H](Cc2ccccc2)C(=O)O)[C@H]1OC(=O)c1ccccc1)[C@@H](O[C@H]1O[C@@H](C)[C@@H](O)[C@@H](O)[C@@H]1O)C(=O)OCCc1cn(CCCCCOC(=O)[C@H](O[C@@H]2O[C@@H](C)[C@@H](O)[C@@H](O)[C@H]2O)[C@@H](O[C@@H]2O[C@H](CO)[C@H](OC(=O)c3ccccc3)[C@H](O[C@H](Cc3ccccc3)C(=O)O)[C@H]2OC(=O)c2ccccc2)C(=O)OC(C)C)nn1,–
–,–,4.68,COC(=O)[C@H](O[C@@H]1O[C@@H](C)[C@@H](O)[C@@H](O)[C@@H]1O)[C@@H](O[C@@H]1O[C@H](CO)[C@H](OC(=O)c2ccccc2)[C@H](O[C@H](Cc2ccccc2)C(=O)O)[C@H]1OC(=O)c1ccccc1)C(=O)OC(C)C,–
2.72,2.68,3.28,COC(=O)[C@H](O[C@@H]1O[C@@H](C)[C@@H](O)[C@@H](O)[C@@H]1O)[C@@H](O[C@@H]1O[C@H](CO)[C@H](O)[C@H](O[C@H](Cc2ccccc2)C(=O)O)[C@H]1OC(=O)c1ccccc1)C(=O)OC,–
4.17,4.12,5.10,CC(C)OC(=O)[C@H](O[C@@H]1O[C@@H](C)[C@@H](O)[C@@H](O)[C@@H]1O)[C@@H](O[C@@H]1O[C@H](CO)[C@H](OC(=O)c2ccccc2)[C@H](O[C@H](Cc2ccccc2)C(=O)O)[C@H]1OC(=O)c1ccccc1)C(=O)OC(C)C,–
–,–,4.72,CC(C)OC(=O)[C@H](O[C@@H]1O[C@@H](C)[C@@H](O)[C@@H](O)[C@@H]1O)[C@@H](O[C@@H]1O[C@H](CO)[C@H](OC(=O)c2ccccc2)[C@H](O[C@H](Cc2ccccc2)C(=O)O)[C@H]1O)C(=O)OC(C)C,–
–,–,4.80,COC(=O)[C@H](O[C@@H]1O[C@H](CO)[C@H](OC(=O)c2ccccc2)[C@H](O[C@H](Cc2ccccc2)C(=O)O)[C@H]1OC(=O)c1ccccc1)[C@@H](O[C@@H]1O[C@@H](C)[C@@H](O)[C@@H](O)[C@@H]1O)C(=O)OC(C)C,–
